Data taken from ChEMBL document CHEMBL1134631 (J Med Chem, 2001).

Experiments:
Format in all cases: functional
Homo sapiens [1] = organism: Homo sapiens; test: Percent ibuprofen detected after 2 hr incubation in acidic medium (pH=1) […]
Summary of the method: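 Compound (0.25 mM) in acetonitrile added to HCl solution at pH 1, 37 °C, incubated 2 h.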

Rattus norvegicus [2] = test: Ulcerogenic property after intragastric administration to conscious rats for 6 hrs
Summary of the method: (§1)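 Male Wistar rats (180-200 g), fasted 24 h with water allowed, groups of n = 6. […] Killed 6 h after dosing. Stomachs opened along the lesser curvature and examined under a stereomicroscope. Each haemorrhagic lesion was scored by greatest length (<1 mm = 1; 1-2 mm = 2; >2 mm = length in mm). Summed as lesion index, mean ± SEM.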

Homo sapiens [3] = organism: Homo sapiens; test: Percent ibuprofen detected after 6 hr incubation in human plasma.
Summary of the method: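 Compound (0.0438 µmol) in 5 µL acetonitrile added to 495 µL human plasma at 37 °C and incubated 6 h. Diluted with acetonitrile containing 0.1% TFA and centrifuged (9600g, 15 min). […] Expressed as %, mean ± SEM.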

Rattus norvegicus [4] = test: Percent inhibition of paw volume increase in carrageenan-induced rat after a dose of 40 mg/kg was administered and observed after 4 hours of incubation
Rattus norvegicus [5] = test: Percent inhibition of paw volume increase in carrageenan-induced rat after a dose of 40 mg/kg was administered and observed after 6 hours of incubation
Rattus norvegicus [6] = test: Percent inhibition of paw volume increase in carrageenan-induced rat after a dose of 120 mg/kg was administered and observed after 4 hours of incubation
Rattus norvegicus [7] = test: Alcerogenic property after intragastric administration to conscious rats for 6 hrs; summary of the method: as §1
Homo sapiens [8] = organism: Homo sapiens; test: Compound was evaluated for nitric oxide release (stimulate nitric oxide synthase) in human plasma
Rattus norvegicus [9] = test: Percent inhibition of paw volume increase in carrageenan-induced rat after a dose of 120 mg/kg was administered and observed after 6 hours of incubation
[10] = Antiaggregatory effect against arachidonic acid induced platelet aggregation from the human platelet rich plasma(PRP) in the presence of oxyhemoglobin (HbO2)
Summary of the method: (§2)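 Human citrated blood spun at 200g for 20 min to give PRP. Compound or DMSO (maximum 0.5%) added 10 min before arachidonic acid (0.5-1 mM, chosen to give 85-95% of maximal aggregation). Oxyhaemoglobin 40 µM final added 12 min before the activator. Light transmission read for 5 min at 37 °C with stirring. […] Mean ± SEM, n = 5.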

Rattus norvegicus [11] = test: Ulcerogenic property after intragastric administration to conscious rats after 6 hours of incubation; summary of the method: as §1
[12] = Antiaggregatory effect against arachidonic acid induced platelet aggregation from the human platelet rich plasma(PRP) in the presence of oxyheamoglobin(HbO2, 40 uM); summary of the method: as §2

Row | IC50 [10] [µM] | IC50 [12] [µM] | SMILES | Ibuprofen (Homo sapiens [1]) [%] | Lesion index (Rattus norvegicus [2]) [mm] | Ibuprofen (Homo sapiens [3]) [%] | inhibition in vivo at 40 mg/kg (Rattus norvegicus [4]) [%] | inhibition in vivo at 40 mg/kg (Rattus norvegicus [5]) [%] | inhibition in vivo at 120 mg/kg (Rattus norvegicus [6]) [%] | Lesion index (Rattus norvegicus [7]) [mm] | NO2- (mol/mol) (Homo sapiens [8]) [%] | inhibition in vivo at 120 mg/kg (Rattus norvegicus [9]) [%] | Lesion index (Rattus norvegicus [11]) [mm]
1 | – | – | CCCOC(=O)C(C)c1ccc(CC(C)C)cc1 (stereo not given) | 11.7 | 3.8 | 22.9 | 37.6 | 49.6 | – | – | – | – | –
2 | 57.5 | – | CC(C)Cc1ccc(C(C)C(=O)OCCCO[N+](=O)[O-])cc1 (stereo not given) | 22.3 | – | 27.1 | – | – | 41.8 | 0.7 | 3.2 | 40 | –
3 | – | 2.69 | CC(C)Cc1ccc(C(C)C(=O)OCCCOc2no[n+]([O-])c2S(=O)(=O)c2ccccc2)cc1 (stereo not given) | 12.9 | – | 46.8 | 37.4 | 41.5 | – | – | 34.7 | – | 0
4 | – | – | CC(C)Cc1ccc(C(C)C(=O)OCCCOc2no[n+]([O-])c2Sc2ccccc2)cc1 (stereo not given) | 6.5 | 0 | 35.6 | – | – | 40.7 | – | 9.5 | 36.2 | –
5 | – | – | CC(C)Cc1ccc(C(C)C(=O)OCCCOc2nonc2Sc2ccccc2)cc1 (stereo not given) | 6.1 | 1.3 | 8.9 | – | – | 48.3 | – | – | 54.4 | –
6 | – | – | CC(C)Cc1ccc(C(C)C(=O)OCCCOc2nonc2S(=O)(=O)c2ccccc2)cc1 (stereo not given) | 13 | 5.7 | 26 | 52.8 | 63.3 | – | – | – | – | –
